Results: ChEMBL document CHEMBL3576819, “Design, synthesis, biological evaluation and molecular docking studies of phenylpropanoid derivatives as potent anti-hepatitis B virus agents” (Eur J Med Chem, 2015)
Each block holds one compound with its values, some of them ahead of it.

Legend:
[1] = tested on: Hepatitis B virus; experiment: Antiviral activity against Hepatitis B virus infected in human HepG2.2.15 cells assessed as inhibition of HBeAg secretion at 150 uM after 6 days by ELISA; format: functional; details: HepG2 2.2.15, 144 h
Summary of the method: (§1)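 HepG2.2.15 cells (MEM, 10% FBS, 380 µg/ml G418) seeded at 1×10^5 cells/ml, held 24 h at 37 °C, then treated with various drug concentrations; medium with drug renewed every 3 d for up to 9 d. Culture medium sampled on days 3, 6 and 9, stored at -20 °C, and assayed for secreted antigen. Lamivudine as positive control; IC50 = 50% inhibition of secretion; means of at least two experiments.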

[2] = tested on: Hepatitis B virus; experiment: Antiviral activity against Hepatitis B virus infected in human HepG2.2.15 cells assessed as cell survival at 37.5 uM after 9 days (reference value: 100%); format: functional; details: HepG2 2.2.15, 216 h
Summary of the method: (§2)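 HepG2.2.15 cells (MEM, 10% FBS, 380 µg/ml G418, 37 °C, 5% CO2) seeded at 1×10^5 cells/ml, cultured 24 h, then exposed to various drug concentrations; drug-containing medium renewed every 3 d. OD read at 450 nm after 9 days; percent cell death calculated; CC50 = concentration killing 50% of cells. Means of at least two experiments.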

[3] = tested on: Hepatitis B virus; experiment: Antiviral activity against Hepatitis B virus infected in human HepG2.2.15 cells assessed as inhibition of HBsAg secretion at 300 uM after 9 days by ELISA; format: functional; details: HepG2 2.2.15, 216 h; summary of the method: as §1
[4] = tested on: Hepatitis B virus; experiment: Antiviral activity against Hepatitis B virus infected in human HepG2.2.15 cells assessed as inhibition of HBeAg secretion at 75 uM after 3 days by ELISA; format: functional; details: HepG2 2.2.15, 72 h; summary of the method: as §1
[5] = tested on: Hepatitis B virus; experiment: Antiviral activity against Hepatitis B virus infected in human HepG2.2.15 cells assessed as inhibition of HBeAg secretion at 300 uM after 9 days by ELISA; format: functional; details: HepG2 2.2.15, 216 h; summary of the method: as §1
[6] = tested on: Hepatitis B virus; experiment: Antiviral activity against Hepatitis B virus infected in human HepG2.2.15 cells assessed as inhibition of HBsAg secretion at 75 uM after 3 days by ELISA; format: functional; details: HepG2 2.2.15, 72 h; summary of the method: as §1
[7] = tested on: Hepatitis B virus; experiment: Antiviral activity against Hepatitis B virus infected in human HepG2.2.15 cells assessed as inhibition of HBsAg secretion at 150 uM after 6 days by ELISA; format: functional; details: HepG2 2.2.15, 144 h; summary of the method: as §1
[8] = tested on: Hepatitis B virus; experiment: Antiviral activity against Hepatitis B virus infected in human HepG2.2.15 cells assessed as inhibition of HBeAg secretion at 75 uM after 6 days by ELISA; format: functional; details: HepG2 2.2.15, 144 h; summary of the method: as §1
[9] = tested on: Hepatitis B virus; experiment: Antiviral activity against Hepatitis B virus infected in human HepG2.2.15 cells assessed as inhibition of HBeAg secretion at 150 uM after 9 days by ELISA; format: functional; details: HepG2 2.2.15, 216 h; summary of the method: as §1
[10] = Cytotoxicity against human HepG2.2.15 cells assessed as cell death after 9 days by MTT assay; format: cell-based, HepG2 2.2.15; summary of the method: as §2
[11] = tested on: Hepatitis B virus; experiment: Antiviral activity against Hepatitis B virus infected in human HepG2.2.15 cells assessed as inhibition of HBsAg secretion at 150 uM after 9 days by ELISA; format: functional; details: HepG2 2.2.15, 216 h; summary of the method: as §1
[12] = tested on: Hepatitis B virus; experiment: Antiviral activity against Hepatitis B virus infected in human HepG2.2.15 cells assessed as inhibition of HBeAg secretion at 75 uM after 9 days by ELISA; format: functional; details: HepG2 2.2.15, 216 h; summary of the method: as §1
[13] = tested on: Hepatitis B virus; experiment: Antiviral activity against Hepatitis B virus infected in human HepG2.2.15 cells assessed as inhibition of HBsAg secretion at 150 uM after 3 days by ELISA; format: functional; details: HepG2 2.2.15, 72 h; summary of the method: as §1
[14] = tested on: Hepatitis B virus; experiment: Antiviral activity against Hepatitis B virus infected in human HepG2.2.15 cells assessed as inhibition of HBeAg secretion at 150 uM after 3 days by ELISA; format: functional; details: HepG2 2.2.15, 72 h; summary of the method: as §1
[15] = tested on: Hepatitis B virus; experiment: Antiviral activity against Hepatitis B virus infected in human HepG2.2.15 cells assessed as inhibition of HBsAg secretion by ELISA; format: functional, organism-based; details: HepG2 2.2.15; summary of the method: as §1
[16] = tested on: Hepatitis B virus; experiment: Antiviral activity against Hepatitis B virus infected in human HepG2.2.15 cells assessed as inhibition of HBeAg secretion by ELISA; format: functional, organism-based; details: HepG2 2.2.15; summary of the method: as §1
[17] = tested on: Hepatitis B virus; experiment: Antiviral activity against Hepatitis B virus infected in human HepG2.2.15 cells assessed as inhibition of HBeAg secretion at 300 uM after 6 days by ELISA; format: functional; details: HepG2 2.2.15, 144 h; summary of the method: as §1
[18] = tested on: Hepatitis B virus; experiment: Antiviral activity against Hepatitis B virus infected in human HepG2.2.15 cells assessed as inhibition of HBsAg secretion at 75 uM after 6 days by ELISA; format: functional; details: HepG2 2.2.15, 144 h; summary of the method: as §1
[19] = Selectivity index, ratio of CC50 for human HepG2.2.15 cells to IC50 for Hepatitis B virus infected in human HepG2.2.15 cells assessed as inhibition of HBsAg secretion; format: functional
Summary of the method: (§3)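 Selectivity index computed as CC50/IC50, with CC50 from cell death of HepG2.2.15 cells after 9 days of treatment (OD 450 nm) and IC50 from 50% inhibition of HBeAg or HBsAg secretion in the same cells; medium with drug renewed every 3 d.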

[20] = tested on: Hepatitis B virus; experiment: Antiviral activity against Hepatitis B virus infected in human HepG2.2.15 cells assessed as inhibition of HBsAg secretion at 300 uM after 3 days by ELISA; format: functional; details: HepG2 2.2.15, 72 h; summary of the method: as §1
[21] = tested on: Hepatitis B virus; experiment: Antiviral activity against Hepatitis B virus infected in human HepG2.2.15 cells assessed as inhibition of HBsAg secretion at 37.5 uM after 3 days by ELISA; format: functional; details: HepG2 2.2.15, 72 h; summary of the method: as §1
[22] = Selectivity index, ratio of CC50 for human HepG2.2.15 cells to IC50 for Hepatitis B virus infected in human HepG2.2.15 cells assessed as inhibition of HBeAg secretion; format: functional; summary of the method: as §3
[23] = tested on: Hepatitis B virus; experiment: Antiviral activity against Hepatitis B virus infected in human HepG2.2.15 cells assessed as inhibition of HBeAg secretion at 300 uM after 3 days by ELISA; format: functional; details: HepG2 2.2.15, 72 h; summary of the method: as §1
[24] = tested on: Hepatitis B virus; experiment: Antiviral activity against Hepatitis B virus infected in human HepG2.2.15 cells assessed as cell survival at 150 uM after 9 days (reference value: 100%); format: functional; details: HepG2 2.2.15, 216 h; summary of the method: as §2
[25] = tested on: Hepatitis B virus; experiment: Antiviral activity against Hepatitis B virus infected in human HepG2.2.15 cells assessed as inhibition of HBsAg secretion at 300 uM after 6 days by ELISA; format: functional; details: HepG2 2.2.15, 144 h; summary of the method: as §1
[26] = tested on: Hepatitis B virus; experiment: Antiviral activity against Hepatitis B virus infected in human HepG2.2.15 cells assessed as inhibition of HBsAg secretion at 37.5 uM after 6 days by ELISA; format: functional; details: HepG2 2.2.15, 144 h; summary of the method: as §1
[27] = tested on: Hepatitis B virus; experiment: Antiviral activity against Hepatitis B virus infected in human HepG2.2.15 cells assessed as inhibition of HBsAg secretion at 37.5 uM after 9 days by ELISA; format: functional; details: HepG2 2.2.15, 216 h; summary of the method: as §1
[28] = tested on: Hepatitis B virus; experiment: Antiviral activity against Hepatitis B virus infected in human HepG2.2.15 cells assessed as cell survival at 300 uM after 9 days (reference value: 100%); format: functional; details: HepG2 2.2.15, 216 h; summary of the method: as §2
[29] = tested on: Hepatitis B virus; experiment: Antiviral activity against Hepatitis B virus infected in human HepG2.2.15 cells assessed as cell survival at 75 uM after 9 days (reference value: 100%); format: functional; details: HepG2 2.2.15, 216 h; summary of the method: as §2
[30] = tested on: Hepatitis B virus; experiment: Antiviral activity against Hepatitis B virus infected in human HepG2.2.15 cells assessed as inhibition of HBeAg secretion at 37.5 uM after 6 days by ELISA; format: functional; details: HepG2 2.2.15, 144 h; summary of the method: as §1
[31] = tested on: Hepatitis B virus; experiment: Antiviral activity against Hepatitis B virus infected in human HepG2.2.15 cells assessed as inhibition of HBeAg secretion at 37.5 uM after 9 days by ELISA; format: functional; details: HepG2 2.2.15, 216 h; summary of the method: as §1
[32] = tested on: Hepatitis B virus; experiment: Antiviral activity against Hepatitis B virus infected in human HepG2.2.15 cells assessed as inhibition of HBsAg secretion at 75 uM after 9 days by ELISA; format: functional; details: HepG2 2.2.15, 216 h; summary of the method: as §1
[33] = tested on: Hepatitis B virus; experiment: Antiviral activity against Hepatitis B virus infected in human HepG2.2.15 cells assessed as inhibition of HBeAg secretion at 37.5 uM after 3 days by ELISA; format: functional; details: HepG2 2.2.15, 72 h; summary of the method: as §1

IC50 [15]: 197 µM | IC50 [16]: 209 µM
Structure (SMILES): COc1cc(/C=C/C(=O)O/N=C/c2cccs2)cc(OC)c1OC
inhibition at 150 µM [1]: 28.2% | viability at 37.5 µM [2]: 100% | inhibition at 300 µM [3]: 57.7% | inhibition at 75 µM [4]: 8.64% | inhibition at 300 µM [5]: 55.1% | inhibition at 75 µM [6]: 26.3% | inhibition at 150 µM [7]: 44.4% | inhibition at 75 µM [8]: 20.9% | inhibition at 150 µM [9]: 46.3% | CC50 at 216 h [10]: 857 µM | inhibition at 150 µM [11]: 46.4% | inhibition at 75 µM [12]: 31.6% | inhibition at 150 µM [13]: 35.6% | inhibition at 150 µM [14]: 11.3% | inhibition at 300 µM [17]: 33.1% | inhibition at 75 µM [18]: 30.6% | Ratio CC50/IC50 [19]: 4.36 | inhibition at 300 µM [20]: 44.7% | inhibition at 37.5 µM [21]: 17.1% | Ratio CC50/IC50 [22]: 4.1 | inhibition at 300 µM [23]: 15.3% | viability at 150 µM [24]: 92.6% | inhibition at 300 µM [25]: 56% | inhibition at 37.5 µM [26]: 21.9% | inhibition at 37.5 µM [27]: 24.8% | viability at 300 µM [28]: 79.9% | viability at 75 µM [29]: 93.4% | inhibition at 37.5 µM [30]: 17.1% | inhibition at 37.5 µM [31]: 20.6% | inhibition at 75 µM [32]: 30.9%

IC50 [15]: 74.4 µM | IC50 [16]: 105 µM
Structure (SMILES): COc1cc(/C=C/C(=O)O/N=C/c2cccs2)cc2c1OCO2
inhibition at 150 µM [1]: 40% | viability at 37.5 µM [2]: 119% | inhibition at 300 µM [3]: 77.9% | inhibition at 75 µM [4]: 25.6% | inhibition at 300 µM [5]: 65.8% | inhibition at 75 µM [6]: 35.5% | inhibition at 150 µM [7]: 50.7% | inhibition at 75 µM [8]: 33.8% | inhibition at 150 µM [9]: 57.9% | CC50 at 216 h [10]: 677 µM | inhibition at 150 µM [11]: 68.2% | inhibition at 75 µM [12]: 48.9% | inhibition at 150 µM [13]: 46.6% | inhibition at 150 µM [14]: 33.8% | inhibition at 300 µM [17]: 51.1% | inhibition at 75 µM [18]: 37.4% | Ratio CC50/IC50 [19]: 9.1 | inhibition at 300 µM [20]: 59.3% | inhibition at 37.5 µM [21]: 19.1% | inhibition at 37.5 µM [33]: 12.7% | Ratio CC50/IC50 [22]: 6.47 | inhibition at 300 µM [23]: 41.9% | viability at 150 µM [24]: 97.5% | inhibition at 300 µM [25]: 67.3% | inhibition at 37.5 µM [26]: 23.3% | inhibition at 37.5 µM [27]: 29.7% | viability at 300 µM [28]: 95.6% | viability at 75 µM [29]: 107% | inhibition at 37.5 µM [30]: 16.1% | inhibition at 37.5 µM [31]: 29.2% | inhibition at 75 µM [32]: 56.1%
